Converted amounts (≈) assume the structure as drawn.
Key:
Phocaeicola vulgatus [1] = assay: Antimicrobial activity against Bacteroides vulgatus assessed as percent susceptible isolates after 48 hrs by agar dilution method; assay type: functional
Bacteroides caccae [2] = assay: Antimicrobial activity against Bacteroides caccae assessed as percent susceptible isolates after 48 hrs by agar dilution method; assay type: functional
Prevotella buccae [3] = assay: Antimicrobial activity against Prevotella buccae after 48 hrs by agar dilution method; assay type: functional; conditions: Segatella buccae
Procedure, shortened: (§1)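 CLSI agar dilution (M11-A7); inoculum 10^5 CFU applied by replicator; plates incubated anaerobically 48 h at 37°C. For piperacillin-tazobactam, tazobactam held constant at 4 μg/ml.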

Clostridium perfringens = assay: Antimicrobial activity against Clostridium perfringens after 48 hrs by agar dilution method; assay type: functional
Anaerococcus prevotii = assay: Antimicrobial activity against Anaerococcus prevotii after 48 hrs by agar dilution method; assay type: functional
Procedure, shortened: (§2)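 MICs on clinical anaerobe isolates by the CLSI agar dilution method. Inoculum of 10^5 CFU applied with a Steers replicator. Plates incubated 48 h at 37°C in an anaerobic chamber.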

Bifidobacterium sp. [4] = assay: Antimicrobial activity against Bifidobacterium sp. after 48 hrs by agar dilution method; assay type: functional; procedure, shortened: as §2
Bacteroides fragilis = assay: Antimicrobial activity against Bacteroides fragilis assessed as percent susceptible isolates after 48 hrs by agar dilution method; assay type: functional
[5] = system: Parabacteroides distasonis; assay: Antimicrobial activity against Bacteroides distasonis assessed as percent resistant isolates after 48 hrs by agar dilution method; assay type: functional
Procedure, shortened: (§3)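 CLSI agar dilution on recent Korean clinical anaerobe isolates. Inoculum 10^5 CFU per spot by replicator. Plates incubated in an anaerobic chamber at 37°C for 48 h. For piperacillin plus tazobactam, tazobactam was held constant at 4 μg/ml. Resistance and susceptibility rates derived from MICs.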

Eggerthella lenta [6] = assay: Antimicrobial activity against Eubacterium lentum assessed as percent resistant isolates after 48 hrs by agar dilution method; assay type: functional; procedure, shortened: as §3
Finegoldia magna [7] = assay: Antimicrobial activity against Finegoldia magna assessed as percent resistant isolates after 48 hrs by agar dilution method; assay type: functional; procedure, shortened: as §3
Schaalia odontolytica [8] = assay: Antimicrobial activity against Actinomyces odontolyticus assessed as percent susceptible isolates after 48 hrs by agar dilution method; assay type: functional
Eggerthella lenta [9] = assay: Antimicrobial activity against Eubacterium lentum assessed as percent susceptible isolates after 48 hrs by agar dilution method; assay type: functional; procedure, shortened: as §1
Bifidobacterium sp. [10] = assay: Antimicrobial activity against Bifidobacterium sp. assessed as percent resistant isolates after 48 hrs by agar dilution method; assay type: functional; procedure, shortened: as §3
Bacteroides ovatus [11] = assay: Antimicrobial activity against Bacteroides ovatus after 48 hrs by agar dilution method; assay type: functional; procedure, shortened: as §2
Prevotella intermedia [12] = assay: Antimicrobial activity against Prevotella intermedia after 48 hrs by agar dilution method; assay type: functional; procedure, shortened: as §1
Parvimonas micra = assay: Antimicrobial activity against Peptostreptococcus micros after 48 hrs by agar dilution method; assay type: functional; procedure, shortened: as §1
Schaalia odontolytica [13] = assay: Antimicrobial activity against Actinomyces odontolyticus assessed as percent resistant isolates after 48 hrs by agar dilution method; assay type: functional; procedure, shortened: as §3
Prevotella bivia [14] = assay: Antimicrobial activity against Prevotella bivia after 48 hrs by agar dilution method; assay type: functional; procedure, shortened: as §1
[15] = system: Peptostreptococcus anaerobius; assay: Antimicrobial activity against Peptostreptococcus anaerobius after 48 hrs by agar dilution method; assay type: functional; procedure, shortened: as §1
Clostridioides difficile [16] = assay: Antimicrobial activity against Clostridium difficile after 48 hrs by agar dilution method; assay type: functional
[17] = system: Bifidobacterium adolescentis; assay: Antimicrobial activity against Bifidobacterium adolescentis after 48 hrs by agar dilution method; assay type: functional; procedure, shortened: as §2
[18] = system: Parabacteroides distasonis; assay: Antimicrobial activity against Bacteroides distasonis assessed as percent susceptible isolates after 48 hrs by agar dilution method; assay type: functional
Prevotella buccae [19] = assay: Antimicrobial activity against Prevotella buccae assessed as percent resistant isolates after 48 hrs by agar dilution method; assay type: functional, Segatella buccae; procedure, shortened: as §3
[20] = system: Bacteroides thetaiotaomicron; assay: Antimicrobial activity against Bacteroides thetaiotaomicron assessed as percent susceptible isolates after 48 hrs by agar dilution method; assay type: functional
Bifidobacterium sp. [21] = assay: Antimicrobial activity against Bifidobacterium sp. assessed as percent susceptible isolates after 48 hrs by agar dilution method; assay type: functional; procedure, shortened: as §1
[22] = system: Bacteroides thetaiotaomicron; assay: Antimicrobial activity against Bacteroides thetaiotaomicron after 48 hrs by agar dilution method; assay type: functional; procedure, shortened: as §2
Schaalia meyeri [23] = assay: Antimicrobial activity against Actinomyces meyeri assessed as percent resistant isolates after 48 hrs by agar dilution method; assay type: functional; procedure, shortened: as §3
Hoylesella oralis [24] = assay: Antimicrobial activity against Prevotella oralis assessed as percent susceptible isolates after 48 hrs by agar dilution method; assay type: functional
Procedure, shortened: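 CLSI agar dilution MIC testing of clinical isolates. 10^5 CFU spotted by replicator, plates incubated 48 h at 37°C in an anaerobic chamber. Susceptibility rates derived from the MICs.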

Finegoldia magna [25] = assay: Antimicrobial activity against Finegoldia magna assessed as percent susceptible isolates after 48 hrs by agar dilution method; assay type: functional; procedure, shortened: as §1
Fusobacterium necrogenes = assay: Antimicrobial activity against Fusobacterium necrogenes after 48 hrs by agar dilution method; assay type: functional; procedure, shortened: as §1
Prevotella buccae [26] = assay: Antimicrobial activity against Prevotella buccae assessed as percent susceptible isolates after 48 hrs by agar dilution method; assay type: functional, Segatella buccae; procedure, shortened: as §1
Prevotella intermedia [27] = assay: Antimicrobial activity against Prevotella intermedia assessed as percent resistant isolates after 48 hrs by agar dilution method; assay type: functional; procedure, shortened: as §3
Bacteroides ovatus [28] = assay: Antimicrobial activity against Bacteroides ovatus assessed as percent resistant isolates after 48 hrs by agar dilution method; assay type: functional; procedure, shortened: as §3
Bacteroides caccae [29] = assay: Antimicrobial activity against Bacteroides caccae assessed as percent resistant isolates after 48 hrs by agar dilution method; assay type: functional; procedure, shortened: as §3
Actinomyces israelii = assay: Antimicrobial activity against Actinomyces israelii assessed as percent resistant isolates after 48 hrs by agar dilution method; assay type: functional; procedure, shortened: as §3
[30] = system: Peptostreptococcus anaerobius; assay: Antimicrobial activity against Peptostreptococcus anaerobius assessed as percent susceptible isolates after 48 hrs by agar dilution method; assay type: functional; procedure, shortened: as §3
Clostridioides difficile [31] = assay: Antimicrobial activity against Clostridium difficile assessed as percent susceptible isolates after 48 hrs by agar dilution method; assay type: functional
[32] = system: Bifidobacterium adolescentis; assay: Antimicrobial activity against Bifidobacterium adolescentis assessed as percent susceptible isolates after 48 hrs by agar dilution method; assay type: functional
Eubacterium sp. [33] = assay: Antimicrobial activity against Eubacterium sp. assessed as percent resistant isolates after 48 hrs by agar dilution method; assay type: functional; procedure, shortened: as §3
Actinomyces naeslundii = assay: Antimicrobial activity against Actinomyces naeslundii after 48 hrs by agar dilution method; assay type: functional; procedure, shortened: as §2
Fusobacterium nucleatum = assay: Antimicrobial activity against Fusobacterium nucleatum after 48 hrs by agar dilution method; assay type: functional; procedure, shortened: as §1
Prevotella bivia [34] = assay: Antimicrobial activity against Prevotella bivia assessed as percent resistant isolates after 48 hrs by agar dilution method; assay type: functional; procedure, shortened: as §3
Phocaeicola vulgatus [35] = assay: Antimicrobial activity against Bacteroides vulgatus after 48 hrs by agar dilution method; assay type: functional; procedure, shortened: as §2
Hoylesella oralis [36] = assay: Antimicrobial activity against Prevotella oralis assessed as percent resistant isolates after 48 hrs by agar dilution method; assay type: functional; procedure, shortened: as §3
[37] = system: Porphyromonas asaccharolytica; assay: Antimicrobial activity against Porphyromonas asaccharolytica after 48 hrs by agar dilution method; assay type: functional; procedure, shortened: as §1
Schaalia meyeri [38] = assay: Antimicrobial activity against Actinomyces meyeri assessed as percent susceptible isolates after 48 hrs by agar dilution method; assay type: functional
Eubacterium sp. [39] = assay: Antimicrobial activity against Eubacterium sp. assessed as percent susceptible isolates after 48 hrs by agar dilution method; assay type: functional; procedure, shortened: as §1
Finegoldia magna [40] = assay: Antimicrobial activity against Finegoldia magna after 48 hrs by agar dilution method; assay type: functional; procedure, shortened: as §1

O=C(N[C@H](CO)[C@H](O)c1ccc([N+](=O)[O-])cc1)C(Cl)Cl [CHLORAMPHENICOL] was tested, and the Activity (Phocaeicola vulgatus [1]) was 98%, the Activity (Bacteroides caccae [2]) was 98% and the MIC50 (Prevotella buccae [3]) was 4 µg/mL (≈ 12.4 µM). For the same molecule, the MIC90 (Prevotella buccae [3]) was 8 µg/mL (≈ 24.8 µM), the MIC50 (Clostridium perfringens) was 4 µg/mL (≈ 12.4 µM) and the MIC90 (Clostridium perfringens) was 4 µg/mL (≈ 12.4 µM). For the same molecule, the MIC50 (Anaerococcus prevotii) was 4 µg/mL (≈ 12.4 µM), the MIC90 (Anaerococcus prevotii) was 8 µg/mL (≈ 24.8 µM) and the MIC (Bifidobacterium sp. [4]) was 1 µg/mL (≈ 3.09 µM). The MIC50 (Bifidobacterium sp. [4]) was 1 µg/mL (≈ 3.09 µM), the MIC90 (Bifidobacterium sp. [4]) was 2 µg/mL (≈ 6.19 µM) and the Activity (Bacteroides fragilis) was 98%. For the same molecule, the Activity [5] was 0%, the Activity (Eggerthella lenta [6]) was 0% and the Activity (Finegoldia magna [7]) was 0%. The Activity (Schaalia odontolytica [8]) was 92%, the Activity (Eggerthella lenta [9]) was 92% and the Activity (Bifidobacterium sp. [10]) was 0%. For the same molecule, the MIC (Bacteroides ovatus [11]) was 4 µg/mL (≈ 12.4 µM), the MIC50 (Bacteroides ovatus [11]) was 4 µg/mL (≈ 12.4 µM) and the MIC90 (Bacteroides ovatus [11]) was 8 µg/mL (≈ 24.8 µM). The MIC (Prevotella intermedia [12]) was 0.5 µg/mL (≈ 1.55 µM), the MIC50 (Prevotella intermedia [12]) was 0.5 µg/mL (≈ 1.55 µM) and the MIC90 (Prevotella intermedia [12]) was 1 µg/mL (≈ 3.09 µM). For the same molecule, the MIC50 (Parvimonas micra) was 2 µg/mL (≈ 6.19 µM), the MIC90 (Parvimonas micra) was 2 µg/mL (≈ 6.19 µM) and the Activity (Schaalia odontolytica [13]) was 0%. The MIC50 (Prevotella bivia [14]) was 4 µg/mL (≈ 12.4 µM), the MIC90 (Prevotella bivia [14]) was 8 µg/mL (≈ 24.8 µM) and the MIC50 [15] was 2 µg/mL (≈ 6.19 µM). It also gave an MIC90 [15] of 2 µg/mL (≈ 6.19 µM), an MIC50 (Clostridioides difficile [16]) of 4 µg/mL (≈ 12.4 µM) and an MIC90 (Clostridioides difficile [16]) of 16 µg/mL (≈ 49.5 µM). It also gave an MIC [17] of 1 µg/mL (≈ 3.09 µM), an MIC50 [17] of 1 µg/mL (≈ 3.09 µM) and an MIC90 [17] of 2 µg/mL (≈ 6.19 µM). It also gave an Activity [18] of 98%, an Activity (Prevotella buccae [19]) of 0% and an Activity [20] of 98%. It also gave an Activity (Bifidobacterium sp. [21]) of 92%, an MIC [22] of 4 µg/mL (≈ 12.4 µM) and an MIC50 [22] of 4 µg/mL (≈ 12.4 µM). For the same molecule, the MIC90 [22] was 8 µg/mL (≈ 24.8 µM), the Activity (Schaalia meyeri [23]) was 0% and the Activity (Hoylesella oralis [24]) was 100%. It also gave an Activity (Finegoldia magna [25]) of 100%, an MIC (Fusobacterium necrogenes) of 0.13 µg/mL (≈ 0.402 µM) and an Activity (Prevotella buccae [26]) of 100%. For the same molecule, the Activity (Prevotella intermedia [27]) was 0%, the Activity (Bacteroides ovatus [28]) was 0% and the Activity (Bacteroides caccae [29]) was 0%. It also gave an Activity (Actinomyces israelii) of 0%, an Activity [30] of 100% and an Activity (Clostridioides difficile [31]) of 83%. The Activity [32] was 92%, the Activity (Eubacterium sp. [33]) was 0% and the MIC (Actinomyces naeslundii) was 1 µg/mL (≈ 3.09 µM). The MIC50 (Actinomyces naeslundii) was 1 µg/mL (≈ 3.09 µM), the MIC90 (Actinomyces naeslundii) was 2 µg/mL (≈ 6.19 µM) and the MIC (Fusobacterium nucleatum) was 0.13 µg/mL (≈ 0.402 µM). It also gave an Activity (Prevotella bivia [34]) of 0%, an MIC (Phocaeicola vulgatus [35]) of 4 µg/mL (≈ 12.4 µM) and an MIC50 (Phocaeicola vulgatus [35]) of 4 µg/mL (≈ 12.4 µM). The MIC90 (Phocaeicola vulgatus [35]) was 8 µg/mL (≈ 24.8 µM), the Activity (Hoylesella oralis [36]) was 0% and the MIC [37] was 0.13 µg/mL (≈ 0.402 µM). It also gave an Activity (Schaalia meyeri [38]) of 92%, an Activity (Eubacterium sp. [39]) of 92% and an MIC50 (Finegoldia magna [40]) of 4 µg/mL (≈ 12.4 µM). The MIC90 (Finegoldia magna [40]) was 4 µg/mL (≈ 12.4 µM).

Reference: ChEMBL document CHEMBL1671716, “Antimicrobial susceptibility patterns for recent clinical isolates of anaerobic bacteria in South Korea” (2010)
